Laboratory results published in ChEMBL document CHEMBL1681788, “Effect of structural modification in the amine portion of substituted aminobutyl-benzamides as ligands for binding σ1 and σ2 receptors” (Bioorg Med Chem, 2011).

Legend:
[1] = tested on: sigma1/sigma2 receptors (Cavia porcellus); assay: Selectivity ratio, ratio of Ki for guinea pig sigma1 receptor to Ki for guinea pig sigma2 receptor
[2] = Displacement of [3H]ditolylguanidine from sigma2 receptor in guinea pig brain membrane; format: cell membranes, Cavia porcellus
Outline: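 [3H]DTG competition binding with 500 nM (+)-PTZ present to mask σ1 sites, on fresh-frozen male English Hartley guinea pig brain membranes. Duplicate wells, four repeats. Compound stocks were 10^-3 M in acidified 1% EtOH/water.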

[3] = molecular target: Sigma non-opioid intracellular receptor 1 (Cavia porcellus, UniProt Q60492); assay: Displacement of [3H]-(+)-pentazocine from Sigma1-receptor in guinea pig brain membrane; format: cell membranes
Outline: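 Competition binding with [3H](+)-PTZ as radioligand on membranes from fresh-frozen male English Hartley guinea pig brain. Duplicates, repeated four times. Test compounds came from 10^-3 M stocks in acidified 1% EtOH/water.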

[4] = Chemical stability of the compound assessed as compound remaining after 16 hrs by HPLC analysis; format: physicochemical; conditions: read-out: Activity
Outline: (§1)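 Compounds held at 10^-3 M in aqueous stock buffer of 1% EtOH with AcOH: 2.5% AcOH generally, 0.1% AcOH for the HCl and oxalate salts. Stored in stock buffer, then purity analysed by analytical HPLC at the stated time point (16 h, 44 h or 25 days).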

[5] = Chemical stability of the compound assessed as compound remaining after 44 hrs by HPLC analysis; format: physicochemical; conditions: read-out: Activity
Outline: as §1

[6] = Chemical stability of the compound assessed as decomposition after 25 days by HPLC analysis; format: physicochemical; conditions: 600 h
Outline: as §1

Chain of Sigma non-opioid intracellular receptor 1 (Q60492 whole entry): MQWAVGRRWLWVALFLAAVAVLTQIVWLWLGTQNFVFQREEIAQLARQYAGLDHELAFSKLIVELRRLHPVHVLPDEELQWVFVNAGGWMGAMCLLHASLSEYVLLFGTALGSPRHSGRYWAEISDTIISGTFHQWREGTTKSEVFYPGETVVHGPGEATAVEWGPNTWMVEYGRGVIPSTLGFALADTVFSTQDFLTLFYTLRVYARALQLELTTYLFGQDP

With COc1ccc(CCNCCCCNC(=O)c2cc(Br)cc(OC)c2OC)cc1OC the Ratio Ki [1] was 0.2 and the Ki [2] was 4620 nM.

COc1cc2c(cc1OC)CCN(CCCCNC(=O)c1cc(Br)cc(OC)c1OC)CC2 showed a Ratio Ki [1] of 8.5, a Ki [2] of 734 nM and a Ki [3] of 5070 nM.

Work on COc1cc2c(cc1OC)CN(CCCCNC(=O)c1cc(Br)cc(OC)c1OC)CC2 yielded a Ki [2] of 2.7 nM.

For COc1ccc(CCN2CCN(CCCc3ccccc3)CC2)cc1OC [[11C]SA4503], the Ki [2] was 89.5 nM.

In the case of COc1ccc(CCN(C)CCCCNC(=O)c2cc(Br)cc(OC)c2OC)cc1OC, the Ki [2] is reported as 2130 nM.

For COc1cc2c(cc1OC)N(CCCCNC(=O)c1cc(Br)cc(OC)c1OC)CCCC2, the Ki [2] was 8960 nM and the Ki [3] was 2560 nM.

COc1cc2c(cc1OC)N(CCCCNC(=O)c1cc(Br)cc(OC)c1OC)CCC2 gave a remaining at 16 h [4] of 90%, a Ratio Ki [1] of 0.77 and a remaining at 44 h [5] of 38%. The Ki [2] was 5820 nM and the Ki [3] was 4500 nM.

COc1cc2c(cc1OC)N(CCCCNC(=O)c1cc(Br)cc(OC)c1OC)CC2 showed a remaining at 16 h [4] of 86%, a Ratio Ki [1] of 0.47 and a Ki [2] of 9680 nM. For the same compound, the Ki [3] was 4520 nM and the Stability [6] was “Unstable”.

For COc1cc2c(cc1OC)CN(CCCCNC(=O)c1cc(Br)cc(OC)c1OC)C2, the Ratio Ki [1] was 1760, the Ki [2] was 0.82 nM and the Ki [3] was 1440 nM.

Compound COc1cc2c(cc1OC)CN(CCCCNC(=O)c1cc(Br)cc(OC)c1OC)CCC2 has a Ratio Ki [1] of 6.58, a Ki [2] of 315 nM and a Ki [3] of 2070 nM.
